High-throughput results deposited in PubChem by several laboratories.
Shown are actives, neighbours in structure and some others; about 1.8% of the full set was active somewhere.
NR2E3 ag-1 – NR2E3 agonists in two-hybrid cells, primary screen, cell-based, luminescence, CHO-S, Gal4-NCOR/VP16-NR2E3. 360,000 compounds, 0.35% hits. inhibition of corepressor binding, % at 3.98 µM. luciferase. Photoreceptor-specific nuclear receptor (Homo sapiens), Q9Y5X4. AID 602229, 2012;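 active means inhibition above the mean of all tested compounds plus 3 SD, cut at about 70% in these data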;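 further: 0% = DMSO with NR2E3 transfected cells and 100% = cells lacking NR2E3 construct; higher means lower luciferase signal from less NR2E3 corepressor binding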
NR2E3 ag-2 – inhibitors of NR2E3-RetCOR corepressor binding, primary screen, NR2E3 agonist project, biochemical, TR-FRET, GST-NR2E3, biotin-RetCOR | Photoreceptor-specific nuclear receptor (Homo sapiens), Q9Y5X4 | 1536-well | inhibition of corepressor binding, % at 4.78 µM | 320,000 compounds, 0.12% hits | AID 2300, 2010;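 active means percent inhibition above the cutoff of mean plus 3 SD of all tested compounds, set per screening campaign, cut at about 20% in these data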;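 further: 0% = DMSO wells and 100% = biotin wells as full block of FRET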
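Material: NR2E3–RetCOR corepressor complex / Amount: 1.35 nM GST-NR2E3 / Medium: Tris pH 7.5 / Compound: single nominal compound dose of 4.8 µM / Incubation: 5 h at 4 °C / Technique: TR-FRET, Eu(K)-anti-GST donor, streptavidin-D2 acceptor, ex 340, em 617/671 nm / Read-out basis: percent loss of FRET ratio relative to control wells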
Gli-Sufu antag – Gli-Sufu pathway antagonists, primary screen, luciferase luminescence, Sufu-KO-LIGHT cells, uHTS. Sufu-KO-LIGHT fibroblasts, Gli luciferase reporter luminescence. inhibition, % at 5 µM. 340,000 compounds, 0.74% hits. AID 588413, 2011;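 active means inhibition above about 55%, limit read from the data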;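 further: 0% = DMSO-treated cells and 100% = wells with medium but no cells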
GalR3 antag – GalR3 antagonists in HEK293 cells, primary screen, cell-based, fluorescence readout. AID 651719, 2012. Galanin receptor type 3 (Homo sapiens), O60755. HEK293 GalR3-CNG cAMP membrane potential fluorescence; galR3 body fused to GalR1 C-terminus. 360,000 compounds, 0.44% hits. inhibition, % at 3 µM;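 active means inhibition above the screen-wide average plus 3 SD, cut at about 13% in these data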;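 further: forskolin and galanin both at EC90 stimulate the cells; cAMP rise reported by CNG channel membrane potential dye signal; 0% = forskolin plus galanin with DMSO and 100% = forskolin alone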
Target sequence (O60755 1-299 limits assumed): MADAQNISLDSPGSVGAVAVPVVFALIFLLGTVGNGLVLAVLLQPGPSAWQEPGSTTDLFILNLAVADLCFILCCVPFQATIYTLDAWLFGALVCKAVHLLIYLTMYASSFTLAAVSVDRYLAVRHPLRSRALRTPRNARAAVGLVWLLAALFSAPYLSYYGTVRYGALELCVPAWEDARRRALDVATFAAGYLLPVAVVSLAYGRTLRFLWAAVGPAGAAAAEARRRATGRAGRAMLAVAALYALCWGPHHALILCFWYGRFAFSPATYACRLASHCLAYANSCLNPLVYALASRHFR
Jurkat NFkB inh – inhibitors of induced NF-kB luciferase reporter, primary screen, TCR NF-kB activation inhibitor project, cell-based, luminescence, uHTS; inhibition, % at 4 µM; 330,000 compounds, 0.53% hits; Jurkat, PMA/ionomycin-induced NF-kB luciferase reporter; AID 435003, 2010; in the data active means inhibition above about 50%
697 NFkB inh – inhibitors of PMA/ionomycin-induced NF-kB reporter, 697 cells, primary screen, B-cell NF-kB inhibitor project, cell-based, luminescence, uHTS | 697 B-cell NF-kB luciferase reporter, 16 h | inhibition, % at 4 µM | 330,000 compounds, 0.33% hits | AID 435022, 2010; in the data active means inhibition above about 35%
Numbers without * were called inactive; x = no result given.

SMILES	NR2E3 ag-1	NR2E3 ag-2	Gli-Sufu antag	GalR3 antag	Jurkat NFkB inh	697 NFkB inh
CCOC(=O)c1cnc2c(ccc3ccccc32)c1NCCO	-41	1	-6	-6	-39	-6
O=C(NCc1ccccc1)C1(c2cccc(F)c2)CCCC1	14	1	-3	-6	-6	8
CCOc1cc(/C=C2/NC(=O)NC2=O)cc(Br)c1OCc1ccc(C(=O)O)cc1	-4	2	1	-3	-7	11
Oc1c(C(c2ccccc2Cl)N2CCCC2)ccc2cccnc12 (configuration not stated)	-11	-3	74*	-7	11	-7
COc1ccc(/C=N/Nc2cc(C)nc3ccccc23)cc1	-2	4	55*	2	-55	-38
O=C(N/N=C/c1ccccn1)c1cc(-c2ccc(Cl)cc2)nc2ccccc12	-22	-1	89*	-3	38	-67
CCOC(=O)/C(=C\c1ccc(OC(F)F)cc1)C1=Nn2c(nnc2-c2ccc(Cl)cc2)SC1	25	0	56*	x	x	x
O=C(COC(=O)CCc1nc2ccccc2s1)Nc1nc(-c2ccccc2)cs1	-34	5	-23	-3	-21	-9
N#Cc1c(N)[nH]c(=S)c(C#N)c1-c1ccccc1	-4	13	1	51*	-5	-1
Cc1ccc(Nc2nc(N)nc(CN3CCCCCC3)n2)c(C)c1	-40	-1	1	-1	5	-5
Oc1ccc(Nc2nc(N3CCCC3)c3ccccc3n2)cc1	4	0	58*	-8	-15	-43
CCCCc1c(CCC)c(=N)c2ccccc2n1C	-17	1	76*	-7	40	-20
N#CC1=C(N)SC(N)=C(C#N)C1c1cccc(O)c1	-12	6	-5	60*	-6	-5
Cc1ccc(S(=O)(=O)/N=C2/C=C(Sc3ncn[nH]3)C(=O)c3ccccc32)cc1	106*	7	22	x	x	x
CC1CCC(C(C)C)C(OC(=O)Cn2c(-c3ccc(Cl)cc3)[n+](C)c3ccccc32)C1 (configuration not stated)	2	-1	72*	-4	32	-73
Cc1nc(SCC(=O)c2ccc(F)c(F)c2)[nH]c(=O)c1Oc1ccc(F)cc1	8	6	9	-1	6	15
Cc1cc2c(nc1C)CCCN2S(=O)(=O)c1cccs1	x	x	x	9	x	x
CC(=O)c1sc(NC(=O)C2(F)C(F)(F)C(F)(F)C(F)(F)C(F)(F)C2(F)F)nc1C	24	1	75*	-2	-23	11
COC(=O)c1cc2c(n1S(=O)(=O)c1ccc(C)cc1)C(=O)C(=O)c1[nH]cc(C(=O)OCc3ccccc3)c1-2	59	x	87*	x	x	x
COc1ccccc1N1CCN(Cc2ccc(O)c3ncccc23)CC1	-19	-2	76*	-6	31	-3
CCCCC(=O)NC(c1ccccc1Cl)c1ccc2cccnc2c1O (configuration not stated)	-40	4	86*	-9	41	-26
Oc1c(CN2CCOCC2)cc(COCc2ccccc2)c2cccnc12	-18	-4	61*	0	x	x
CCC(C)NC(=O)c1ccc2nc(Cc3ccc(OC)cc3)oc2c1 (configuration not stated)	-19	0	-6	-5	-7	-4
CCOc1cc(/C=N/NC(N)=O)cc(Br)c1OCC(=O)Nc1cccc2ccccc12	-35	4	4	44*	-1	5
O=C(N/N=C/c1c(O)ccc2ccccc12)c1[nH]ncc1Br	-53	1	67*	4	49	-41
SMILES	NR2E3 ag-1	NR2E3 ag-2	Gli-Sufu antag	GalR3 antag	Jurkat NFkB inh	697 NFkB inh
CCOC(=O)c1cc(CC)sc1NC(=O)c1ccc(N2CCOCC2)c([N+](=O)[O-])c1	3	3	13	x	-9	1
CCN1C(=NCC2CC2)N[C@@H](c2cccc(C(F)(F)F)c2)C(C(=O)OC)=C1C	17	3	96*	x	6	-8
Cc1cccc(NC(=O)CSc2nnc([C@@H](N)Cc3ccccc3)o2)c1C	-23	1	3	-5	-3	18
COC(=O)C1=C(C)N(Cc2ccccc2C(F)(F)F)C(=NCc2ccc3c(c2)OCO3)NC1c1ccccc1 (configuration not stated)	x	x	x	0	x	x
NNC(=O)Cn1c(-c2nonc2N)nc2ccccc21	4	-1	-6	-7	-10	7
CCN1CCN(CC(=O)Nc2cc(C(F)(F)F)ccc2OCCOC)CC1	-1	6	2	8	0	-6
C/C(=N\Nc1ncnc2sc(C)c(C)c12)c1ccccn1	26	2	94*	-6	50	9
Cc1nn(C)c(C)c1NC(=O)COc1ccc(Cl)cc1Br	17	-4	14	53*	10	-17
COc1ccc(N(C(=O)CCl)C(C(=O)NCCc2ccccc2)c2cccs2)cc1 (configuration not stated)	11	1	95*	1	x	x
COC(=O)C1=C(C)N(Cc2ccccc2C(F)(F)F)C(=NCc2cccc(C(F)(F)F)c2)NC1CCc1ccccc1 (configuration not stated)	x	x	x	-7	x	x
CCOC(=O)C1CSCCS(=O)(=O)N1Cc1cccc(Cl)c1 (configuration not stated)	x	x	x	-6	x	x
CCOC(=O)c1c(N2C(=O)Nc3cc(Cl)c(Cl)cc3N2O)sc2c1CCCCC2	92*	0	-4	x	-9	19
CC[C@H](C)C1OC(=O)[C@@H](C)[C@@H](CC)NC(=O)[C@H](C)N(C)C(=O)C(C)(C)C(=O)C(C)NC(=O)[C@H](Cc2ccc(OC)cc2)N(C)C(=O)[C@H](C(C)C)N(C)C(=O)CNC(=O)[C@H](CC(C)C)N(C)C(=O)CNC1=O (some centres not stated)	81*	x	x	x	x	x
CC1CCCC(C)N1C(=O)COC(=O)Cc1c[nH]c2ccccc12 (configuration not stated)	9	-1	-16	-6	8	-23
N#Cc1c(NC(=O)c2ccccc2Cl)n(Cc2ccccc2)c2nc3ccccc3nc12	87*	3	5	-2	x	x
O=C1OCC2=C1C(c1ccc3c(c1)OCO3)c1cc3c(cc1O2)OCO3 (configuration not stated)	-28	x	-16	-5	x	x
CCOC(=O)c1ccc(NC(=S)N2CCN(C(=O)C3CCCO3)CC2)cc1 (configuration not stated)	-4	2	-6	-1	3	15
CC(C)(C)CN1C(N)=NC[C@@H]1c1ccccc1	1	3	5	-1	10	13
O=C(c1cccc(NS(=O)(=O)c2ccccc2)c1)N1CCCCC1	6	1	4	2	-4	1
